Experimental data from different studies.
Organism: Pseudomonas aeruginosa
Observed: microbial growth

| Structure (SMILES) | method | strain | time | notes | MIC |
| --- | --- | --- | --- | --- | --- |
| Clc1ccc(NCc2ccc(Oc3ccccn3)cc2)cc1 | – | – | – | – | > 25 µg/mL |
| CN(C)[C@@H]1C(O)=C(C(N)=O)C(=O)[C@@]2(O)C(O)=C3C(=O)c4c(cc5ccc(CN(C)S(C)(=O)=O)cc5c4O)C[C@H]3C[C@@H]12 | broth dilution | ATCC27853 | – | – | 32 µg/mL |
| C/C(O)=C1\C(=O)C(CC(C)C)N(C(=O)CCCCCc2ccccc2)C1=O (stereo not shown) | – | PA01 | – | – | > 200 µg/mL |
| Cc1ccc(C)n1-c1ccc(-c2nnc(-c3cccc([N+](=O)[O-])c3)[nH]2)cc1 | broth dilution | ATCC10145 | 18 h | – | 250 µg/mL |
| CO[C@H]1/C=C/O[C@@]2(C)Oc3c(C)c(O)c4c(O)c(c(/C=N/N5CCN(C)CC5)c(O)c4c3C2=O)NC(=O)/C(C)=C\C=C\[C@H](C)[C@H](O)[C@@H](C)[C@@H](O)[C@@H](C)[C@H](OC(C)=O)[C@@H]1C | – | ATCC27853 | – | – | 16 µg/mL |
| CCCNc1nc(N(C)C)c2c(c1O)C(=O)C1=C(O)[C@]3(O)C(=O)C(C(N)=O)=C(O)[C@@H](N(C)C)[C@@H]3C[C@@H]1C2.Cl.Cl | broth dilution | ATCC27853 | – | – | > 32 µg/mL |
| NC[C@H]1O[C@H](O[C@H]2[C@H](O)[C@@H](O[C@H]3O[C@H](CO)[C@@H](O)[C@H](N)[C@H]3O)[C@H](N)C[C@@H]2N)[C@H](N)C[C@@H]1O | broth dilution | – | – | – | 13 µM |
| O=C(CCc1ccc(O)c(O)c1)NCCCCCCCC[P+](c1ccccc1)(c1ccccc1)c1ccccc1.[Br-] | broth dilution | ATCC27853 | 18 h | – | > 32 µg/mL |
| C[C@H]1[C@H](NC(=O)/C(=N\OC(C)(C)C(=O)O)c2csc(N)n2)C(=O)N1S(=O)(=O)O | agar dilution | ATCC27 | – | – | 4 µg/mL |
| O=c1[nH]cc(F)c(=O)[nH]1 | broth dilution | – | 24 h | – | 4 µg/mL |
| CCn1cc(C(=O)O)c(=O)c2cc(F)c(N3CCNCC3)cc21 | broth dilution | ATCC10145 | 18 h | – | > 5 µg/mL |
| O=C(CCCCCC[P+](c1ccccc1)(c1ccccc1)c1ccccc1)Nc1cc(O)c(O)c(O)c1.[Br-] | broth dilution | ATCC27853 | 18 h | – | > 32 µg/mL |
| CCN1CCN(C(=O)N[C@@H](C(=O)N[C@@H]2C(=O)N3C(C(=O)O)=C(CSc4nnnn4C)CS[C@H]23)c2ccc(O)cc2)C(=O)C1=O | broth dilution | PAO1 | – | – | 4 µg/mL |
| CC(C)Oc1c(NC(=O)c2ccc(NC(=O)[C@H](CC(N)=O)NC(=O)c3ccc(NC(=O)c4cccc([N+](=O)[O-])c4)cc3)cc2)ccc(C(=O)Nc2ccc(C(=O)O)cc2)c1O | – | PA14 | – | – | > 64 µg/mL |
| COc1c(C)c(OCc2ccccc2)c(C)c(O)c1C(=O)/C=C/c1ccccc1 | broth dilution | ATCC27853 | – | – | 5000 µg/mL |
| O=[N+]([O-])c1ccc(-c2nc3ccccc3n2Cc2ccccc2)cc1 | broth dilution | ATCC27853 | – | – | 128 µg/mL |
| C/C(O)=C1\C(=O)C(CC(C)C)N(C(=O)C=Cc2ccccc2)C1=O (stereo not shown) | – | PA01 | – | – | > 200 µg/mL |
| CC(C)Oc1c(NC(=O)c2ccc(NC(=O)[C@H](CC(N)=O)NC(=O)c3ccc(NC(=O)c4ccc([N+](=O)[O-])c(OC(C)C)c4O)cc3)cc2)ccc(C(=O)Nc2ccc(C(=O)O)cc2)c1O | – | PA14 | – | – | > 64 µg/mL |
| CN(C)c1ccc(-c2ccc3cc4c(c(O)c3c2)C(=O)C2=C(O)[C@]3(O)C(=O)C(C(N)=O)=C(O)[C@@H](N(C)C)[C@@H]3C[C@@H]2C4)cc1 | broth dilution | ATCC27853 | – | – | 32 µg/mL |
| CN(C)[C@@H]1C(O)=C(C(N)=O)C(=O)[C@@]2(O)C(O)=C3C(=O)c4c(cnc(-c5ccccc5)c4O)C[C@H]3C[C@@H]12.Cl.Cl | broth dilution | ATCC27853 | – | – | > 32 µg/mL |
| CCCCCC(=O)Oc1c(C)c(O)c(C(=O)/C=C/c2ccccc2)c(OC)c1C | broth dilution | ATCC27853 | – | – | 5000 µg/mL |
| O=[N+]([O-])c1ccc(-c2nc3cc(Cl)ccc3[nH]2)o1 | broth dilution | ATCC27853 | – | – | > 64 µg/mL |
| CC1=NN(CNC(=O)c2ccccn2)C(=O)C1=NNn1c(-c2ccccc2)nc2ccccc2c1=O | broth dilution | – | 24 h | – | 52 µM |
| CCN1CCN(C(=O)N[C@@H](C(=O)N[C@@H]2C(=O)N3[C@@H]2SC(C)(C)[C@@H]3C(=O)O)c2ccccc2)C(=O)C1=O | – | – | – | – | 12.5 µg/mL |
| CC(C)Nc1nc(Cl)c2c(c1O)C(=O)C1=C(O)[C@]3(O)C(=O)C(C(N)=O)=C(O)[C@@H](N(C)C)[C@@H]3C[C@@H]1C2.Cl.Cl.Cl | broth dilution | ATCC27853 | – | – | > 32 µg/mL |

| Structure (SMILES) | method | strain | time | notes | MIC |
| --- | --- | --- | --- | --- | --- |
| CC(C)Oc1c(NC(=O)c2ccc(NC(=O)[C@H](CC(N)=O)NC(=O)c3ccc(NC(=O)c4ccc(N)cc4)cc3)cc2)ccc(C(=O)Nc2ccc(C(=O)O)cc2)c1O | – | PA14 | – | – | > 64 µg/mL |
| COc1c(C)c(O)c(C)c(O)c1C(=O)/C=C/c1ccccc1 | broth dilution | ATCC27853 | – | – | 1250 µg/mL |
| Cc1ccc(C)n1-c1ccc(-c2nnc(-c3ccc(N(C)C)cc3)[nH]2)cc1 | broth dilution | ATCC10145 | 18 h | – | 250 µg/mL |
| Cc1nc(Cl)c2c(c1O)C(=O)C1=C(O)[C@]3(O)C(=O)C(C(N)=O)=C(O)[C@@H](N(C)C)[C@@H]3C[C@@H]1C2.Cl | broth dilution | ATCC27853 | – | – | > 32 µg/mL |
| CNC(=O)c1cc(Oc2ccc(NC(=O)Nc3ccc(Cl)c(C(F)(F)F)c3)cc2)ccn1 | – | DSM19882 | – | – | > 100 µM |
| CCCCCCC/C=C/C(=O)N1CC(=O)/C(=C(\C)O)C1=O | – | PA01 | – | – | 200 µg/mL |
| O=C1C[C@@H](c2ccc(O)cc2)Oc2cc(O)cc(O)c21 | broth dilution | PAO1 | – | – | 128 µg/mL |
| Brc1ccc(NCc2ccc(Oc3ccccn3)cc2)cc1 | – | – | – | – | > 25 µg/mL |
| Cc1ccc2nc(-c3ccc(Cl)cc3)n(Cc3ccccc3)c2c1 | broth dilution | ATCC27853 | – | – | 64 µg/mL |
| CC(C)Oc1c(NC(=O)c2ccc(NC(=O)[C@H](CC(N)=O)NC(=O)c3ccc(NC(=O)C(C)Oc4ccccc4)cc3)cc2)ccc(C(=O)Nc2ccc(C(=O)O)cc2)c1O (stereo partly shown) | – | PA14 | – | – | > 64 µg/mL |
| CCCCCCC#Cc1cncc(-c2nnc(SCc3ccc(Cl)c(F)c3)n2C)c1 | – | – | – | – | ≥ 20 µg/mL |
| CC1=NN(CNc2ccc(Cl)cc2)C(=O)C1=NNn1c(-c2ccccc2)nc2ccccc2c1=O | broth dilution | – | 24 h | – | 51.5 µM |
| CC1(C)SC2C(NC(=O)C(NC(=O)C3=C(O)C(c4ccccc4)NC3=O)c3ccccc3)C(=O)N2C1C(=O)O (stereo not shown) | – | – | – | – | 50 µg/mL |
| COc1c2c(c(O)c3cc(CN(C)C)ccc13)C(=O)C1=C(O)[C@]3(O)C(=O)C(C(N)=O)=C(O)[C@@H](N(C)C)[C@@H]3C[C@@H]1C2 | broth dilution | ATCC27853 | – | – | 16 µg/mL |
| Cc1cc(C(=O)Nc2ccc(C(=O)N[C@@H](CC(N)=O)C(=O)Nc3ccc(C(=O)Nc4ccc(C(=O)Nc5ccc(C(=O)O)cc5)c(O)c4OC(C)C)cc3)cc2)ccc1C#N | – | PA14 | – | – | 4 µg/mL |
| Clc1cccc(NCc2ccc(Oc3ccccn3)cc2)c1 | – | – | – | – | > 50 µg/mL |
| CC(C)Oc1c(NC(=O)c2ccc(NC(=O)[C@H](CC(N)=O)NC(=O)c3ccc(NC(=O)c4ccc(C#N)cc4)cc3)cc2)ccc(C(=O)Nc2cccc(C(=O)O)c2)c1O | – | PA14 | – | – | > 64 µg/mL |
| CC(C)(C)Oc1ccc(CC2NC(=O)C(C(=O)NC(C(=O)NC3C(=O)N4C3SC(C)(C)C4C(=O)O)c3ccccc3)=C2O)cc1 (stereo not shown) | – | – | – | – | 12.5 µg/mL |
| CC(=O)Nc1ccc(C(=O)Nc2ccc(C(=O)N[C@@H](CC(N)=O)C(=O)Nc3ccc(C(=O)Nc4ccc(C(=O)Nc5ccc(C(=O)O)cc5)c(O)c4OC(C)C)cc3)cc2)cc1 | – | PA14 | – | – | > 64 µg/mL |
| Fc1ccc(-c2nc3ccccc3n2Cc2ccccc2)cc1 | broth dilution | ATCC27853 | – | – | 128 µg/mL |
| CC1=NN(CNC(=O)c2ccccc2)C(=O)C1=NNn1c(-c2ccccc2)nc2ccccc2c1=O | broth dilution | – | 24 h | – | 51.9 µM |
| CC1(C)S[C@@H]2[C@H](NC(=O)C(C(=O)O)c3ccccc3)C(=O)N2[C@H]1C(=O)O (stereo partly shown) | broth dilution | – | – | clinical isolate | > 200 µM |
| CC(C)Oc1c(-n2cc(-c3ccc(NC(=O)C(CC(N)=O)NC(=O)c4ccc(NC(=O)c5ccc(C#N)cc5)cc4)cc3)nn2)ccc(C(=O)Nc2ccc(C(=O)O)cc2)c1O (stereo not shown) | – | PA14 | – | – | 8 µg/mL |
| COc1ncc(O)c2c1C[C@H]1C[C@H]3[C@H](N(C)C)C(O)=C(C(N)=O)C(=O)[C@@]3(O)C(O)=C1C2=O.Cl.Cl | broth dilution | ATCC27853 | – | – | > 32 µg/mL |
